The target in the first assay is T1, Vitamin D3 receptor (Rattus norvegicus) (UniProt P13053).
T1 sequence (whole entry): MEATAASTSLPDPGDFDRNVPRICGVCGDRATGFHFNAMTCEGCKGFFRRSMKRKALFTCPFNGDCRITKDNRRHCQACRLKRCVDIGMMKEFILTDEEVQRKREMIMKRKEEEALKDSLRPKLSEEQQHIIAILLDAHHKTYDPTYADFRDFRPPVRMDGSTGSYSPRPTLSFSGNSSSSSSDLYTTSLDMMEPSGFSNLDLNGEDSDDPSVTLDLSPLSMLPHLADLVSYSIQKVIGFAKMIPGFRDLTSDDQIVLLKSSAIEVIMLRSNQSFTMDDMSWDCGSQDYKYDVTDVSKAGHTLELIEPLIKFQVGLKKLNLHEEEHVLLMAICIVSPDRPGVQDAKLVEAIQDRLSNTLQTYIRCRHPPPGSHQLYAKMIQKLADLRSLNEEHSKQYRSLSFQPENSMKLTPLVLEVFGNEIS
Description: Ratio of 1alpha,25-(OH)2D3 Ki to compound Ki for full-length recombinant rat vitamin D receptor after 30 mins by liquid scintillation counting. Summed up:
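Competitive binding to VDR was run against radiolabeled 1α,25-(OH)₂D₃ at 1 nM. […] Duplicate determinations were made on two separate occasions. Each value is the mean of the 1α,25-(OH)₂D₃ Ki divided by the analogue Ki.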
Regarding `C=C1CC/C(=C\C=C2/CCC[C@]3(C)[C@@H]([C@@H](C)CCCC(C)(C)O)CC[C@@H]23)C[C@H]1O`, the Ratio Ki came to 0.1.
Still for that read-out and setting: the value for `C=C1CC/C(=C/C=C2\CCC[C@]3(C)[C@@H]([C@@H](C)CCCC(C)(C)O)CC[C@@H]23)C(=C)[C@H]1O` was 0.33.
Same read-out and setting: the value for `C=C1CC/C(=C/C=C2\CCC[C@]3(C)[C@@H]([C@H](C)CCCC(C)(C)O)CC[C@@H]23)C[C@H]1O` was 0.2.
Still for that read-out and setting: to `C=C1CC(=C)[C@H](O)C/C1=C/C=C1\CCC[C@]2(C)[C@@H]([C@H](C)CCCC(C)(C)O)CC[C@@H]12` belongs 0.05; to `C=C1CC/C(=C\C=C2/CCC[C@]3(C)[C@@H]([C@H](C)CCCC(C)(C)O)CC[C@@H]23)C[C@H]1O`, 0.02.

A further assay relates to HL-60. Description: Ratio of 1alpha,25-(OH)2D3 ED50 to compound ED50 for induction of human HL60 cell differentiation by nitro blue tetrazolium reduction assay. The class given is functional. Summed up:
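HL-60 promyelocytes were scored for maturation to monocytes as the percentage of cells reducing nitro blue tetrazolium. ED₅₀, the concentration giving 50% maturation, was taken from dose−response curves. The experiment was run in duplicate twice. Each value is the mean of the 1α,25-(OH)₂D₃ ED₅₀ divided by the analogue ED₅₀.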
Regarding `C=C1CC/C(=C\C=C2/CCC[C@]3(C)[C@@H]([C@@H](C)CCCC(C)(C)O)CC[C@@H]23)C[C@H]1O`, the “Ratio ED50” value is recorded as 0.07.
The same measure, in the same setting: to `C=C1CC/C(=C/C=C2\CCC[C@]3(C)[C@@H]([C@@H](C)CCCC(C)(C)O)CC[C@@H]23)C(=C)[C@H]1O` belongs 4; to `C=C1CC/C(=C/C=C2\CCC[C@]3(C)[C@@H]([C@H](C)CCCC(C)(C)O)CC[C@@H]23)C[C@H]1O`, 2.2; to `C=C1CC(=C)[C@H](O)C/C1=C/C=C1\CCC[C@]2(C)[C@@H]([C@H](C)CCCC(C)(C)O)CC[C@@H]12`, 0.005.
Still for that read-out and setting: the value for `C=C1CC/C(=C\C=C2/CCC[C@]3(C)[C@@H]([C@H](C)CCCC(C)(C)O)CC[C@@H]23)C[C@H]1O` was 0.01.

A further assay has as its target T1, Vitamin D3 receptor (Rattus norvegicus). Description: Ratio of 1alpha,25-(OH)2D3 ED50 to compound ED50 for VDR-mediated 24-hydroxylase gene expression in rat ROS 17/2.8 cells after 16 hrs by luciferase reporter assay. The class given is cell-based. Summed up:
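Rat osteosarcoma cells stably transfected with a 24-hydroxylase gene reporter plasmid were used as a transcription assay. ED₅₀ is the concentration raising luciferase activity by 50%, taken from dose−response curves. Each value is the ratio of the 1α,25-(OH)₂D₃ ED₅₀ to the analogue ED₅₀.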
`C=C1CC/C(=C\C=C2/CCC[C@]3(C)[C@@H]([C@@H](C)CCCC(C)(C)O)CC[C@@H]23)C[C@H]1O`: the Ratio ED50 worked out at 0.07.
Still for that read-out and setting: to `C=C1CC/C(=C/C=C2\CCC[C@]3(C)[C@@H]([C@@H](C)CCCC(C)(C)O)CC[C@@H]23)C(=C)[C@H]1O` belongs 1; to `C=C1CC/C(=C/C=C2\CCC[C@]3(C)[C@@H]([C@H](C)CCCC(C)(C)O)CC[C@@H]23)C[C@H]1O`, 0.7; to `C=C1CC(=C)[C@H](O)C/C1=C/C=C1\CCC[C@]2(C)[C@@H]([C@H](C)CCCC(C)(C)O)CC[C@@H]12`, 0.0005.
The same measure, in the same setting: to `C=C1CC/C(=C\C=C2/CCC[C@]3(C)[C@@H]([C@H](C)CCCC(C)(C)O)CC[C@@H]23)C[C@H]1O` belongs 0.001.

A further assay relates to Rattus norvegicus. Description: Effect on bone calcium mobilization in weanling Sprague-Dawley rat assessed as serum calcium level at 87 pmol/day, ip administered as 4 consecutive daily doses measured 24 hrs after last dose (reference value: 4.2 to 4.9 mg/dL). The class given is functional.
As for `C=C1/C(=C\C=C2/CCC[C@]3(C)[C@@H]([C@H](C)CCCC(C)(C)O)CC[C@@H]23)C[C@@H](O)C[C@@H]1O` [CALCITRIOL], the Activity came out at 5 mg/dL.
The same measure, in the same setting: to `C=C1CC/C(=C/C=C2\CCC[C@]3(C)[C@@H]([C@@H](C)CCCC(C)(C)O)CC[C@@H]23)C(=C)[C@H]1O` belongs 4.9 mg/dL; to `C=C1CC(=C)[C@H](O)C/C1=C/C=C1\CCC[C@]2(C)[C@@H]([C@H](C)CCCC(C)(C)O)CC[C@@H]12`, 4.4 mg/dL.

The subject of another assay is Rattus norvegicus. As to the kind of experiment: Effect on bone calcium mobilization in weanling Sprague-Dawley rat assessed as serum calcium level at 780 pmol/day, ip administered as 4 consecutive daily doses measured 24 hrs after last dose (reference value: 4.2 to 4.9 mg/dL). The class given is functional.
As for `C=C1/C(=C\C=C2/CCC[C@]3(C)[C@@H]([C@H](C)CCCC(C)(C)O)CC[C@@H]23)C[C@@H](O)C[C@@H]1O` [CALCITRIOL], the Activity stood at 7.5 mg/dL.
On the same count and under the same terms, the value for `C=C1CC/C(=C/C=C2\CCC[C@]3(C)[C@@H]([C@@H](C)CCCC(C)(C)O)CC[C@@H]23)C(=C)[C@H]1O` was 9.7 mg/dL.
On the same count and under the same terms, to `C=C1CC(=C)[C@H](O)C/C1=C/C=C1\CCC[C@]2(C)[C@@H]([C@H](C)CCCC(C)(C)O)CC[C@@H]12` belongs 5.4 mg/dL.

In another assay the test system is Rattus norvegicus. Description: Effect on bone calcium mobilization in weanling Sprague-Dawley rat assessed as serum calcium level at 7020 pmol/day, ip administered as 4 consecutive daily doses measured 24 hrs after last dose (reference value: 4.2 to 4.9 mg/dL). The class given is functional.
As to `C=C1CC(=C)[C@H](O)C/C1=C/C=C1\CCC[C@]2(C)[C@@H]([C@H](C)CCCC(C)(C)O)CC[C@@H]12`, the Activity turned out to be 8.2 mg/dL.

Another assay relates to Rattus norvegicus. Description: Effect on bone calcium mobilization in weanling Sprague-Dawley rat assessed as serum calcium level at 32 pmol/day, ip administered as 4 consecutive daily doses measured 24 hrs after last dose (reference value: 4.2 to 4.9 mg/dL). The class given is functional.
Regarding `C=C1CC/C(=C/C=C2\CCC[C@]3(C)[C@@H]([C@@H](C)CCCC(C)(C)O)CC[C@@H]23)C(=C)[C@H]1O`, the Activity turned out to be 4.8 mg/dL.

Another assay has as its system Rattus norvegicus. Description: Effect on intestinal calcium transport in weanling Sprague-Dawley rat assessed as increase in ratio of serosal to mucosal calcium level at 780 pmol/day, ip administered as 4 consecutive daily doses measured 24 hrs after last dose. The class given is functional.
Regarding `C=C1CC/C(=C/C=C2\CCC[C@]3(C)[C@@H]([C@@H](C)CCCC(C)(C)O)CC[C@@H]23)C(=C)[C@H]1O`, the Ratio came to 12.6.
Same read-out and setting: to `C=C1CC(=C)[C@H](O)C/C1=C/C=C1\CCC[C@]2(C)[C@@H]([C@H](C)CCCC(C)(C)O)CC[C@@H]12` belongs 9.4.

The subject of a further assay is Rattus norvegicus. As to the kind of experiment: Effect on intestinal calcium transport in weanling Sprague-Dawley rat assessed as increase in ratio of serosal to mucosal calcium level at 87 pmol/day, ip administered as 4 consecutive daily doses measured 24 hrs after last dose. The class given is functional.
On to `C=C1CC/C(=C/C=C2\CCC[C@]3(C)[C@@H]([C@@H](C)CCCC(C)(C)O)CC[C@@H]23)C(=C)[C@H]1O`, for which the Ratio is 10.2.
Still for that read-out and setting: the value for `C=C1CC(=C)[C@H](O)C/C1=C/C=C1\CCC[C@]2(C)[C@@H]([C@H](C)CCCC(C)(C)O)CC[C@@H]12` was 5.7.

The subject of the next assay is Rattus norvegicus. As to the kind of experiment: Effect on intestinal calcium transport in weanling Sprague-Dawley rat assessed as increase in ratio of serosal to mucosal calcium level at 7020 pmol/day, ip administered as 4 consecutive daily doses measured 24 hrs after last dose. The class given is functional.
Consider `C=C1CC(=C)[C@H](O)C/C1=C/C=C1\CCC[C@]2(C)[C@@H]([C@H](C)CCCC(C)(C)O)CC[C@@H]12`, for which the Ratio was found to be 10.2.

Another assay relates to Rattus norvegicus. Description: Effect on intestinal calcium transport in weanling Sprague-Dawley rat assessed as increase in ratio of serosal to mucosal calcium level at 35100 pmol/day, ip administered as 4 consecutive daily doses measured 24 hrs after last dose. The class given is functional.
With `C=C1CC(=C)[C@H](O)C/C1=C/C=C1\CCC[C@]2(C)[C@@H]([C@H](C)CCCC(C)(C)O)CC[C@@H]12`, the Ratio turned out to be 9.7.

The test system of a further assay is Rattus norvegicus. Description: Effect on intestinal calcium transport in weanling Sprague-Dawley rat assessed as increase in ratio of serosal to mucosal calcium level at 32 pmol/day, ip administered as 4 consecutive daily doses measured 24 hrs after last dose. The class given is functional.
Turning to `C=C1CC/C(=C/C=C2\CCC[C@]3(C)[C@@H]([C@@H](C)CCCC(C)(C)O)CC[C@@H]23)C(=C)[C@H]1O`, the Ratio is 7.9.

These data come from ChEMBL document CHEMBL3351472, “Synthesis and Biological Activity of 25-Hydroxy-2-methylene-vitamin D3 analogues monohydroxylated in the A-ring” (J Med Chem, 2014).
